Laboratory results from PMC12808237 (Nature Communications, 2025).

Key:
[1] = target: T1, MITF(217-296) (Homo sapiens, UniProt O75030); assay: Protein-observed NMR titration; assay type: binding
T1 sequence (O75030 217-296 isoform O75030-9): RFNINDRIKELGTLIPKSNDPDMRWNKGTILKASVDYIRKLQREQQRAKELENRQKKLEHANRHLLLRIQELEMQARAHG

[2] = target: T1, MITF(217-296); assay: 19F NMR reporter assay; assay type: binding
[3] = target: T2, MITF(180-296) (Homo sapiens, UniProt O75030); assay: Surface plasmon resonance; assay type: binding; conditions: 25 °C
T2 sequence (O75030 287-403): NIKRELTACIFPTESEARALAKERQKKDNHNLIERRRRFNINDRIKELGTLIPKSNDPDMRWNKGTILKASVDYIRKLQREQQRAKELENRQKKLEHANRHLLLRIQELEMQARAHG
How it was run: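 MITF(180-296), biotinylated via C-terminal Avi-tag, was captured on a streptavidin chip at 6 µg mL-1 to ~3000 RU. Run at 25 °C in 25 mM Tris-HCl pH 7.5, 150 mM NaCl, 0.05% Tween 20, 3 mM EDTA, 0.5 mM TCEP, 10 mM L-arginine, 3% DMSO. Test compound was injected as a 2- or 3-fold series at 60 µL min-1 (60 s association, 150 s dissociation). Double-referenced data were fitted globally to a 1:1 model for kon, koff and KD.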

[4] = target: T3, MITF(180-296) (Homo sapiens, UniProt O75030); assay: Isothermal titration calorimetry; assay type: binding; conditions: 25 °C, n = 2, mean ± SD
T3 sequence (O75030 300-403 limits assumed): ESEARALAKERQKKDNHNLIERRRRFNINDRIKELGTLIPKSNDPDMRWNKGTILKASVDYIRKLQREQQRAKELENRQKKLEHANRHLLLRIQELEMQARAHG
How it was run: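 Run at 25 °C in high-feedback mode. Buffer: 25 mM Tris-HCl pH 7.5, 150 mM NaCl, 10 mM L-arginine, 3 mM EDTA, 0.5 mM TCEP. Cell held 12 µM purified dimeric wild-type avi-tagged MITF(180-296), dialysed twice at 4 °C, with 2% DMSO. Syringe held 182–220 µM test compound diluted from DMSO. Duplicates were fitted with automatic baseline/integration; reported as mean ± SD.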

[5] = target: MYC/MAX (Homo sapiens, UniProt P01106+P61244); assay: NMR chemical shift perturbation; assay type: binding
Sequence of MYC/MAX (P01106 368-449): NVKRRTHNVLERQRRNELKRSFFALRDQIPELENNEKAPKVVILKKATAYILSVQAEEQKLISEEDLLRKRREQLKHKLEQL
Sequence of MYC/MAX (P61244 22-102): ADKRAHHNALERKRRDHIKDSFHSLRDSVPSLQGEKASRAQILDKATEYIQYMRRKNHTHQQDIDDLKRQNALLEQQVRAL

[6] = test system: MITF-dependent target genes; conditions: cited from earlier work
[7] = test system: melanoma cell lines; conditions: cited from earlier work
[8] = target: T3, MITF(180-296); assay: Nano differential scanning fluorimetry; assay type: binding; conditions: nanoDSF, compound at 50 μM
How it was run: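 Wild-type MITF(180-296) was spun 16,000 × g, 10 min, 4 °C, then used at 0.3 mg mL-1 final in 50 mM HEPES pH 8, 300 mM NaCl, 5% glycerol, 1 mM TCEP. Test compound 50 μM final, 3% DMSO; DMSO for apo. Shaken 30 min at RT and re-spun. Heated 20–95 °C at 0.5 °C min-1; 280 nm excitation, 330/350 nm emission. Duplicates.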

[9] = test system: MITF(180-296) A264C; assay: ITC with MITF variant A264C; assay type: binding, human; conditions: 25 °C
[10] = test system: MITF(180-296) R263A; assay: ITC with MITF variant R263A; assay type: binding, human; conditions: 25 °C
[11] = test system: MITF(180-296) Q261A; assay: ITC with MITF variant Q261A; assay type: binding, human; conditions: 25 °C
[12] = KD (MITF NMR KD), protein-observed NMR titration
[13] = SPR KD,eq, equilibrium affinity

Question: Which results are given for `O=C(O)c1[nH]c2ccc(Cl)cc2c1-c1ccccc1` [compound 3]?
Answer: Kd [1, 12]: 327 µM; ligand efficiency ([2]; from NMR affinities): 0.25

Question: For `Cc1cc(C#CC2(O)CCCCC2)cc2c1cc(C(=O)O)n2-c1ccccc1` [compound 7], which Kd [3, 13] is on record?
Answer: The Kd was 4 µM.

Question: And the “ITC KD” value [4]?
Answer: The value was “low-μM range”.

Question: And the Kd [5]?
Answer: The Kd was greater than 200 µM.

Question: For `O=C(O)c1cc2cc(F)ccc2n1-c1ccc(F)cc1` [compound 1], which Kd ([1]; KD, protein-observed NMR titrations) is on record?
Answer: The Kd was 1000 µM.

Question: With `O=C(O)c1cc2ccc(C#CC3(O)CCCCC3)cc2n1-c1ccccc1` [compound 6] as the molecule, how does the Ki [2] read?
Answer: The Ki was 2.6 µM.

Question: And the “improved binding affinity compared to compound 3” value ([2]; Ki of 6 versus KD of 3)?
Answer: The value was greater than 100 fold.

Question: What about the Kd [3, 13] of the same molecule?
Answer: Its Kd is 8 µM.

Question: And the “ITC KD” value [4]?
Answer: Its value is “low-μM range”.

Question: What about the Kd [5] of the same molecule?
Answer: The Kd was greater than 200 µM.

Question: With `O=C(O)c1[nH]c2ccc(Cl)cc2c1-c1ccc(F)cc1` [compound 5] as the molecule, how does the Kd [1, 12] read?
Answer: Its Kd is 104 µM.

Question: Which results are given for `NS(=O)(=O)c1ccc(NC2=CC(=O)c3ccccc3C2=O)cc1` [ML329]?
Answer: effect on MITF-dependent target genes [6]: induce downregulation of a subset of MITF-dependent target genes; effect on survival of melanoma cell lines [7]: negatively impact survival of melanoma cell lines

Question: Which Kd [3, 13] does the source give for `O=C(O)c1cc2ccc(C#CC3(O)CCCCC3)cc2n1-c1cccc(Cl)c1` [compound 8] here?
Answer: The Kd was 1.9 µM.

Question: And the Kd ([3]; kinetic affinity constant (KD,kin), SPR, from kon and koff)?
Answer: Its Kd is 1.8 µM.

Question: What about the Kd ([4]; ITC KD) of the same molecule?
Answer: The Kd was 0.47 ± 0.17 µM.

Question: And the “-TΔS” value ([4]; ITC)?
Answer: The value was 2.96 ± 2.08 kcal/mol.

Question: What about the ΔG ([4]; ITC) of the same molecule?
Answer: The ΔG was -8.63 ± 0.21 kcal/mol.

Question: And the ΔH ([4]; ITC)?
Answer: The ΔH was -11.8 ± 1.55 kcal/mol.

Question: And the “thermal stabilization of MITF” value [8]?
Answer: The value was 3.4 °C.

Question: What about the “binding to MITF variant by ITC” value [9] of the same molecule?
Answer: The value was “significant disruption of binding interactions”.

Question: And the “binding to MITF variant by ITC” value [10]?
Answer: The value was “significant disruption of binding interactions”.

Question: And the “binding to MITF variant by ITC” value [11]?
Answer: Its value is “significant disruption of binding interactions”.
